Assay results: ChEMBL document CHEMBL4732040, “Irreversible inhibition of BoNT/A protease: proximity-driven reactivity contingent upon a bifunctional approach” (RSC Med Chem, 2021)
Where a name gives a salt, the structure may show the parent alone. The source made the active and inactive calls. No cut-off for these calls is given here.

Legend:
[1] = biological target: Botulinum neurotoxin type A (Clostridium botulinum) (UniProt P0DPI0); test: Time dependent inhibition of Clostridium botulinum BoNT/A light chain (1 to 425 residues) using SNAPtide flp6 as substrate by FRET assay; conditions: dose 100.0 µM, time hrs <=8
Chain of Botulinum neurotoxin type A (Clostridium botulinum) (P0DPI0 2-448 limits assumed): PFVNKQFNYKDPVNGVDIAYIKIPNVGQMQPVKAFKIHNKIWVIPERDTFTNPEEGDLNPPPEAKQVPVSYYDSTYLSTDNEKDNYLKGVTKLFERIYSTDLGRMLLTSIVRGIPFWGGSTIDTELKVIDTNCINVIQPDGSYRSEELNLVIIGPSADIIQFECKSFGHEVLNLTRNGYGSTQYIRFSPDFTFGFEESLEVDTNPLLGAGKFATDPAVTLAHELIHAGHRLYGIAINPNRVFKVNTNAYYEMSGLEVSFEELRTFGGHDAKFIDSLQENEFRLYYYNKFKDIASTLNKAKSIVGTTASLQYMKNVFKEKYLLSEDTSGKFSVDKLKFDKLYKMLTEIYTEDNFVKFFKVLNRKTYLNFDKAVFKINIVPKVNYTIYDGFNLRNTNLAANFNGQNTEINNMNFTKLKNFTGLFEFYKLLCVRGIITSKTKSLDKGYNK

[2] = biological target: Botulinum neurotoxin type A (Clostridium botulinum) (UniProt P0DPI0); test: Irreversible inhibition of Clostridium botulinum BoNT/A light chain (1 to 425 residues) assessed as ratio of Kinact/Ki using SNAPtide flp6 as substrate inhibited for 1 hr by FRET assay
HEK293 = test: Cytotoxicity against human HEK293 cells assessed as reduction in cell viability incubated for 24 hrs by MTT assay; type: cell-based; conditions: for Activity: human, hek293, 24 h, time 24 hrs
Summary of the method: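 HEK293 cells were exposed to compound for 24 h before viability read-out. The paper reports n = 3, with error bars as SD.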

[3] = GSH reactivity assessed as half life at 1 mM in presence of glutathione; type: physicochemical
[4] = biological target: Matrix metalloproteinase-14 (Homo sapiens, UniProt P50281); test: Inhibition of MMP-14 (unknown origin) at 25 uM using TQ3-GABA-Pro-Cha-Abu-Smc-His-Ala-Dab(6'-TAMRA)-Ala-Lys-NH2 as substrate bu fluorometric analysis
Summary of the method: (§1)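 Residual activity of each MMP in the panel was measured in the presence of compound at 25 μM.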

[5] = biological target: T1, Matrix metalloproteinase-19 (Homo sapiens, UniProt Q99542); test: Inhibition of MMP-19 (unknown origin) at 25 uM using TQ3-GABA-Pro-Cha-Abu-Smc-His-Ala-Dab(6'-TAMRA)-Ala-Lys-NH2 as substrate bu fluorometric analysis; summary of the method: as §1
T1 sequence (Q99542 whole entry): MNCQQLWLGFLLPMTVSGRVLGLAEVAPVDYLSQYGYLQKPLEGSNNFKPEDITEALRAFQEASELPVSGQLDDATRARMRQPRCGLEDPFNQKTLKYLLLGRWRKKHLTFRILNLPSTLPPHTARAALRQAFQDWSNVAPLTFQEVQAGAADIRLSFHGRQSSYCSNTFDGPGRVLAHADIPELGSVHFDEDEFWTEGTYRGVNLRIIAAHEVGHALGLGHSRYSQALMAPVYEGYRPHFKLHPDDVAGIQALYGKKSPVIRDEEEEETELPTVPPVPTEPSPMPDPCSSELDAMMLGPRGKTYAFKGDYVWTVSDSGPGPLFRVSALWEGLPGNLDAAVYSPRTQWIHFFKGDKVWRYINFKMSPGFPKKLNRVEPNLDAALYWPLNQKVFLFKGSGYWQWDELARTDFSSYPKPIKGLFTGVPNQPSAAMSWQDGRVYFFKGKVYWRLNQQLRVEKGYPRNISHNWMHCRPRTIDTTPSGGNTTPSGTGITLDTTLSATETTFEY

Matrilysin = biological target: T2, Matrilysin (Homo sapiens, UniProt P09237); test: Inhibition of MMP-7 (unknown origin) at 25 uM using TQ3-GABA-Pro-Cha-Abu-Smc-His-Ala-Dab(6'-TAMRA)-Ala-Lys-NH2 as substrate bu fluorometric analysis; summary of the method: as §1
T2 sequence (P09237 whole entry): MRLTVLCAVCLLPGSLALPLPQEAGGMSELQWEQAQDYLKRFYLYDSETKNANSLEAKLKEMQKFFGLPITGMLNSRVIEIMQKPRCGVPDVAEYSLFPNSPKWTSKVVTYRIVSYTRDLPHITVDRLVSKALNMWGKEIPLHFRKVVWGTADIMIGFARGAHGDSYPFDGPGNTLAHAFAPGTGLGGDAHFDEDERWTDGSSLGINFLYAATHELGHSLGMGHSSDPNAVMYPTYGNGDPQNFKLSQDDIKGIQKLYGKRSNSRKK

Collagenase 3 = Collagenase 3 (Homo sapiens, UniProt P45452); test: Inhibition of MMP-13 (unknown origin) at 25 uM using TQ3-GABA-Pro-Cha-Abu-Smc-His-Ala-Dab(6'-TAMRA)-Ala-Lys-NH2 as substrate bu fluorometric analysis; summary of the method: as §1
[6] = GSH reactivity assessed as pseudo first order rate constant at 1 mM in presence of glutathione; type: physicochemical; conditions: 1000 µM
[7] = biological target: 72 kDa type IV collagenase (Homo sapiens, UniProt P08253); test: Inhibition of MMP-2 (unknown origin) at 25 uM using TQ3-GABA-Pro-Cha-Abu-Smc-His-Ala-Dab(6'-TAMRA)-Ala-Lys-NH2 as substrate bu fluorometric analysis; summary of the method: as §1
Chain of 72 kDa type IV collagenase (P08253 whole entry): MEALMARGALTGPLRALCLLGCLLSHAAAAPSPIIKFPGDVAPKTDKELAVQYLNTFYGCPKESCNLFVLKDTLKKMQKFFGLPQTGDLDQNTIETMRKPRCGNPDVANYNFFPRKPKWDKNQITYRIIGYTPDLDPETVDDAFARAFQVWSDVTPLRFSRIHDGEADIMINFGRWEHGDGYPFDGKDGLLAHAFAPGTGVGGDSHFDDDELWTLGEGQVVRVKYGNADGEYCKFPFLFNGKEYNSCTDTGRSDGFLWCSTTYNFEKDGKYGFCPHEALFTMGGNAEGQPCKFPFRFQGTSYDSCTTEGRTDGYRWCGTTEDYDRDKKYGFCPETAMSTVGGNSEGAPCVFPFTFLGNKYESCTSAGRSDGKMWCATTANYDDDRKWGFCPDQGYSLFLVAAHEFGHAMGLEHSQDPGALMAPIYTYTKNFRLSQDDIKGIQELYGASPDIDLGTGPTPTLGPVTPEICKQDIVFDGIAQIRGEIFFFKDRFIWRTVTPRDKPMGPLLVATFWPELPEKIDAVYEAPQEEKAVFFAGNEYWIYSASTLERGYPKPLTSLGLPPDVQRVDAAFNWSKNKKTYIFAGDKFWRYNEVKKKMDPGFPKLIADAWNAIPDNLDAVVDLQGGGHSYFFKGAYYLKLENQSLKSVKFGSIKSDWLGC

Stromelysin-1 = Stromelysin-1 (Homo sapiens, UniProt P08254); test: Inhibition of MMP-3 (unknown origin) at 25 uM using TQ3-GABA-Pro-Cha-Abu-Smc-His-Ala-Dab(6'-TAMRA)-Ala-Lys-NH2 as substrate bu fluorometric analysis; summary of the method: as §1
Chain of Stromelysin-1 (P08254 whole entry): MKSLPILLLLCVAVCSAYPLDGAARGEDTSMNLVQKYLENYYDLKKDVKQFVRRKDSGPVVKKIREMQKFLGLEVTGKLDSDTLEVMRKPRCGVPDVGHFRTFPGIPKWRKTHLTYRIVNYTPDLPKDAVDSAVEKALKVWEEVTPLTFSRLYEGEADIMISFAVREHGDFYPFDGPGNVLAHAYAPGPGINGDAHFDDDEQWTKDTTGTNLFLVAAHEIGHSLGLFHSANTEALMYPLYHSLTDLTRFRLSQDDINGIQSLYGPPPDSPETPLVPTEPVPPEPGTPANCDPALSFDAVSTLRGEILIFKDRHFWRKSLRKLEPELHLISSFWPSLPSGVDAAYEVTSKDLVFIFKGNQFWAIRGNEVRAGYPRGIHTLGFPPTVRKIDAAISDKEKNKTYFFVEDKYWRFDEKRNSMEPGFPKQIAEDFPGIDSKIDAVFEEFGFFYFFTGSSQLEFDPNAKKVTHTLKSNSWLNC

Interstitial collagenase = biological target: T3, Interstitial collagenase (Homo sapiens, UniProt P03956); test: Inhibition of MMP-1 (unknown origin) at 25 uM using TQ3-GABA-Pro-Cha-Abu-Smc-His-Ala-Dab(6'-TAMRA)-Ala-Lys-NH2 as substrate bu fluorometric analysis; summary of the method: as §1
T3 sequence (P03956 whole entry): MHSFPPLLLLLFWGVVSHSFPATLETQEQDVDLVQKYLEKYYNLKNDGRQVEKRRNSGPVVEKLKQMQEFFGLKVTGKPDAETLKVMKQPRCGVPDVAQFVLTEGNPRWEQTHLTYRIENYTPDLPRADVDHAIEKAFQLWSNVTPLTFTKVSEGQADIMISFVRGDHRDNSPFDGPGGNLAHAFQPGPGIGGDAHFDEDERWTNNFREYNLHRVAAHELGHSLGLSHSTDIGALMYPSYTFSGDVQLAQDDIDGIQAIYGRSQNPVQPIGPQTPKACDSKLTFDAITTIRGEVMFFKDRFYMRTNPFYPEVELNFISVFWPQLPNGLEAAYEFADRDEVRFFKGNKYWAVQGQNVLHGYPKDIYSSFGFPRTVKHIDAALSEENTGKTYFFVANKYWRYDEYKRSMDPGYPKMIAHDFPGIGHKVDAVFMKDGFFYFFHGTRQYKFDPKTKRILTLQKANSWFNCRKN

[8] = biological target: Macrophage metalloelastase (Homo sapiens, UniProt P39900); test: Inhibition of MMP-12 (unknown origin) at 25 uM using TQ3-GABA-Pro-Cha-Abu-Smc-His-Ala-Dab(6'-TAMRA)-Ala-Lys-NH2 as substrate bu fluorometric analysis; summary of the method: as §1
Chain of Macrophage metalloelastase (P39900 whole entry): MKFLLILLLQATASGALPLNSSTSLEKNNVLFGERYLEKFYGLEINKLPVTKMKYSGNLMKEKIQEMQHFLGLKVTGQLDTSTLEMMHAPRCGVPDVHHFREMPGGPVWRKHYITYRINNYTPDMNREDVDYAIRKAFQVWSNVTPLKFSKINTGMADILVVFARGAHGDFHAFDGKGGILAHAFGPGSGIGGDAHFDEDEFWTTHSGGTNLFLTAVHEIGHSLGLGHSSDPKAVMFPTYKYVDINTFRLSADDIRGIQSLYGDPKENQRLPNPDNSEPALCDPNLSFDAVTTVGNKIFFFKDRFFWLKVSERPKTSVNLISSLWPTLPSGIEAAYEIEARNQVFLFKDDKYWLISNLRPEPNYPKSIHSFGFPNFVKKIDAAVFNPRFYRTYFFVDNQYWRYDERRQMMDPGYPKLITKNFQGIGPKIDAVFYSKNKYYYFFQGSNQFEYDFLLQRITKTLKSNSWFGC

Neutrophil collagenase = Neutrophil collagenase (Homo sapiens, UniProt P22894); test: Inhibition of MMP-8 (unknown origin) at 25 uM using TQ3-GABA-Pro-Cha-Abu-Smc-His-Ala-Dab(6'-TAMRA)-Ala-Lys-NH2 as substrate bu fluorometric analysis; summary of the method: as §1
Chain of Neutrophil collagenase (P22894 whole entry): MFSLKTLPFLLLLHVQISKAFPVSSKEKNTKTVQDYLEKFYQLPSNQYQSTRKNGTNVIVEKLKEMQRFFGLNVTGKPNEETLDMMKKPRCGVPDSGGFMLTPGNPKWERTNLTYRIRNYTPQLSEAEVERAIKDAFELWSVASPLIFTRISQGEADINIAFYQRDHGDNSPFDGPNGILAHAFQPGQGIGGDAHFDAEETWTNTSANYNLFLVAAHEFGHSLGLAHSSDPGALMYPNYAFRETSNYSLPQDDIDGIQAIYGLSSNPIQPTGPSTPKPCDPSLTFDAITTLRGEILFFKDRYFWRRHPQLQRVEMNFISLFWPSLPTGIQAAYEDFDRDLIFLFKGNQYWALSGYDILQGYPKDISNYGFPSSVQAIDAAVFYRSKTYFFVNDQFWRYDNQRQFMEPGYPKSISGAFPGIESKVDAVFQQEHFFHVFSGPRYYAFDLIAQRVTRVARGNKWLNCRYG

## O=C(/C=C/c1ccc(Cl)cc1Cl)N(O)CCCCC1CO1 (stereo not drawn)
[1]
  TDI: inactive

## O=C(CBr)NCCCCN(O)C(=O)/C=C/c1ccc(Cl)cc1Cl
[1]
  TDI: inactive

## O=C(CI)NCCCCN(O)C(=O)/C=C/c1ccc(Cl)cc1Cl
[2]
  Ratio: 12.4 M⁻¹ s⁻¹

## O=C(NCCCCN(O)C(=O)/C=C/c1ccc(Cl)cc1Cl)C(F)Cl (stereo not drawn)
[1]
  TDI: inactive

## C#CCN(O)C(=O)/C=C/c1ccc(Cl)cc1Cl
[1]
  TDI: inactive

## O=C(NCCN(O)C(=O)/C=C/c1ccc(Cl)cc1Cl)C(F)Cl (stereo not drawn)
[1]
  TDI: inactive

## O=C(NCCCN(O)C(=O)/C=C/c1ccc(Cl)cc1Cl)Oc1ccccc1
[1]
  TDI: inactive

## CC(=O)NCCCN(O)C(=O)/C=C/c1ccc(Cl)cc1Cl
HEK293
  Activity: Non-Toxic
[1]
  TDI: inactive

## O=C(/C=C/c1ccc(Cl)cc1Cl)NCCCN1C(=O)C=CC1=O
HEK293; Homo sapiens, HEK293, 24 h
  IC50: 6 µM
[1]
  TDI: Active

## CS(=O)(=O)SCCCCCCN(O)C(=O)/C=C/c1ccc(Cl)cc1Cl
[2]
  Ratio: 514 M⁻¹ s⁻¹
[3]
  half-life at 1000 µM: < 5 min

## O=C(/C=C/c1ccc(Cl)cc1Cl)NCCCCCC1CO1 (stereo not drawn)
[1]
  TDI: inactive

## O=C(CI)NCCCN(O)C(=O)/C=C/c1ccc(Cl)cc1Cl
[4]
  inhibition (INH): Not Active
[5]
  inhibition (INH): Not Active
Matrilysin
  inhibition (INH): Not Active
Collagenase 3
  inhibition (INH): Not Active
[6]
  K: 0.0611 min⁻¹
[7]
  inhibition (INH): Not Active
Stromelysin-1
  inhibition (INH): Not Active
Interstitial collagenase
  inhibition (INH): Not Active
[8]
  inhibition (INH): Not Active
Neutrophil collagenase
  inhibition (INH): Not Active

## O=C(/C=C/c1ccc(Cl)cc1Cl)N(O)CCCN1C(=O)C=CC1=O
[4]
  inhibition (INH): Active
[5]
  inhibition (INH): Active
Matrilysin
  inhibition (INH): Active
Collagenase 3
  inhibition (INH): Active
[6]
  K: 0.0023 min⁻¹
[7]
  inhibition (INH): Active
Stromelysin-1
  inhibition (INH): Active
Interstitial collagenase
  inhibition (INH): Active
[8]
  inhibition (INH): Active
Neutrophil collagenase
  inhibition (INH): Active

## N#CC1(NC(=O)CCCN(O)C(=O)/C=C/c2ccc(Cl)cc2Cl)CC1
[1]
  TDI: inactive

## C=C(F)C(=O)NCCN(O)C(=O)/C=C/c1ccc(Cl)cc1Cl
[1]
  TDI: inactive

## O=C(/C=C/c1ccc(Cl)cc1Cl)N(O)CCCCCCC1CO1 (stereo not drawn)
[1]
  TDI: inactive

## O=C(/C=C/c1ccc(Cl)cc1Cl)NCCCNC(=O)CI
HEK293
  Activity: Toxic
[1]
  TDI: Active

## O=C(/C=C/c1ccc(Cl)cc1Cl)N(O)CCCCN1C(=O)C=CC1=O
[2]
  Ratio: 46.3 M⁻¹ s⁻¹

## O=C(CCl)NCCN(O)C(=O)/C=C/c1ccc(Cl)cc1Cl
[1]
  TDI: inactive

## O=C(NCCN(O)C(=O)/C=C/c1ccc(Cl)cc1Cl)Oc1ccccc1
[1]
  TDI: inactive

## C=CC(=O)NCCN(O)C(=O)/C=C/c1ccc(Cl)cc1Cl
[1]
  TDI: inactive

## C=CC(=O)NCCCCCCN(O)C(=O)/C=C/c1ccc(Cl)cc1Cl
[1]
  TDI: inactive

## COC(=O)/C=C/C(=O)OC [DIMETHYL FUMARATE]
[6]
  K: 0.0589 min⁻¹

## C=CC(=O)NCCCN(O)C(=O)/C=C/c1ccc(Cl)cc1Cl
[1]
  TDI: inactive

## C#CCCCCN(O)C(=O)/C=C/c1ccc(Cl)cc1Cl
[1]
  TDI: inactive

## C#CCCN(O)C(=O)/C=C/c1ccc(Cl)cc1Cl
[1]
  TDI: inactive

## O=C(/C=C/C(F)F)NCCCN(O)C(=O)/C=C/c1ccc(Cl)cc1Cl
[1]
  TDI: inactive

## O=C(/C=C/c1ccc(Cl)cc1Cl)N(O)CCCN1C(=O)CCC1=O
HEK293
  Activity: Non-Toxic
[1]
  inhibition: inactive

## O=C(CCl)NCCCN(O)C(=O)/C=C/c1ccc(Cl)cc1Cl
[1]
  TDI: inactive

## O=C(/C=C/C(F)F)NCCCCN(O)C(=O)/C=C/c1ccc(Cl)cc1Cl
[1]
  TDI: inactive

## C=CC(=O)NCCCCCN(O)C(=O)/C=C/c1ccc(Cl)cc1Cl
[1]
  TDI: inactive

## O=C(NCCCN(O)C(=O)/C=C/c1ccc(Cl)cc1Cl)C(F)Cl (stereo not drawn)
[1]
  TDI: inactive

## C=C(F)C(=O)NCCCCN(O)C(=O)/C=C/c1ccc(Cl)cc1Cl
[1]
  TDI: inactive

## O=C(/C=C/c1ccc(Cl)cc1Cl)N(O)CCCCCC1CO1 (stereo not drawn)
[4]
  inhibition (INH): Not Active
[5]
  inhibition (INH): Not Active
Matrilysin
  inhibition (INH): Not Active
Collagenase 3
  inhibition (INH): Not Active
[6]
  K: 0.0012 min⁻¹
[7]
  inhibition (INH): Not Active
Stromelysin-1
  inhibition (INH): Not Active
Interstitial collagenase
  inhibition (INH): Not Active
[8]
  inhibition (INH): Not Active
Neutrophil collagenase
  inhibition (INH): Not Active

## O=C(/C=C/C(F)F)NCCN(O)C(=O)/C=C/c1ccc(Cl)cc1Cl
[1]
  TDI: inactive

## O=C(CBr)NCCCN(O)C(=O)/C=C/c1ccc(Cl)cc1Cl
[1]
  TDI: inactive

## C=C(F)C(=O)NCCCN(O)C(=O)/C=C/c1ccc(Cl)cc1Cl
[1]
  TDI: inactive

## O=C(CCl)NCCCCN(O)C(=O)/C=C/c1ccc(Cl)cc1Cl
[1]
  TDI: inactive

## C#CCCCN(O)C(=O)/C=C/c1ccc(Cl)cc1Cl
[1]
  TDI: inactive

## O=C(CBr)NCCN(O)C(=O)/C=C/c1ccc(Cl)cc1Cl
[1]
  TDI: inactive

## C=CC(=O)NCCCCN(O)C(=O)/C=C/c1ccc(Cl)cc1Cl
[1]
  TDI: inactive
